Measured values published in ChEMBL document CHEMBL3739301, “Design, synthesis and biological evaluation of tricyclic diterpene derivatives as novel neuroprotective agents against ischemic brain injury” (Eur J Med Chem, 2015).
Active and inactive are the calls of the source. The rule behind the calls is not given here.

system: not listed separately; assay: Neuroprotective activity against glutamate-induced neuronal cell death in Sprague-Dawley rat CGN cells assessed as cell viability at 10 uM preincubated for 24 hrs followed by glutamate challenge measured after 24 hrs by MTT assay (reference value: 40.4%); type: functional; settings: read-out: Activity

Structure (SMILES) | viability at 10 µM
CCNC(=O)c1cc2c(cc1OC)[C@@]1(C)CC[C@H](O)C(C)(C)[C@@H]1CC2 | 78.2%
COc1cc2c(cc1C(=O)N(C)C)CC[C@H]1C(C)(C)[C@@H](O)CC[C@]21C | 70.7%
CCCCOC(=O)c1cc2c(cc1OC)[C@@]1(C)CC[C@H](O)C(C)(C)[C@@H]1CC2 | 71%
COc1cc2c(cc1C(=O)NCC(=O)O)CC[C@H]1C(C)(C)[C@@H](O)CC[C@]21C | 57.1%
CC(=O)c1cc2c(cc1O)[C@@]1(C)CC[C@H](O)C(C)(C)[C@@H]1CC2 | 77.1%
C#CCNC(=O)c1cc2c(cc1OC)[C@@]1(C)CC[C@H](O)C(C)(C)[C@@H]1CC2 | 81.7%
CCOC(=O)c1cc2c(cc1OC)[C@@]1(C)CC[C@H](O)C(C)(C)[C@@H]1CC2 | 73.1%
CCC(=O)c1cc2c(cc1OC)[C@@]1(C)CC[C@H](O)C(C)(C)[C@@H]1CC2 | 63.2%
COc1cc2c(cc1CO)CC[C@H]1C(C)(C)[C@@H](O)CC[C@]21C | 64.4%

system: not listed separately; assay: Neuroprotective activity against oxygen-glucose deprivation-induced neuronal cell death in Sprague-Dawley rat CGN cells assessed as cell viability at 10 uM preincubated for 24 hrs followed by induction of oxygen-glucose deprivation measured after 24 hrs by MTT assay (reference value: 48.7%); type: functional; settings: read-out: Activity

Structure (SMILES) | viability at 10 µM
C#CCNC(=O)c1cc2c(cc1OC)[C@@]1(C)CC[C@H](O)C(C)(C)[C@@H]1CC2 | 67.8%

system: not listed separately; assay: Neuroprotective activity against glutamate-induced neuronal cell death in Sprague-Dawley rat CGN cells assessed as cell viability at 50 uM preincubated for 24 hrs followed by glutamate challenge measured after 24 hrs by MTT assay (reference value: 40.4%); type: functional; settings: read-out: Activity

Structure (SMILES) | viability at 50 µM
CC1=NN(c2ccccc2)C(=O)C1 [EDARAVONE] | 86.7%

system: not listed separately; assay: Neuroprotective activity against glutamate-induced neuronal cell death in Sprague-Dawley rat CGN cells at 10 uM preincubated for 24 hrs followed by glutamate challenge measured after 24 hrs relative to control; type: functional; settings: not given

Structure (SMILES) | Activity
CCNC(=O)c1cc2c(cc1OC)[C@@]1(C)CC[C@H](O)C(C)(C)[C@@H]1CC2 | 63.4%
COc1cc2c(cc1C(=O)N(C)C)CC[C@H]1C(C)(C)[C@@H](O)CC[C@]21C | 50.8%
CCCCOC(=O)c1cc2c(cc1OC)[C@@]1(C)CC[C@H](O)C(C)(C)[C@@H]1CC2 | 51.3%
COc1cc2c(cc1C(=O)NCC(=O)O)CC[C@H]1C(C)(C)[C@@H](O)CC[C@]21C | 28%
CC(=O)c1cc2c(cc1O)[C@@]1(C)CC[C@H](O)C(C)(C)[C@@H]1CC2 | 61.6%
C#CCNC(=O)c1cc2c(cc1OC)[C@@]1(C)CC[C@H](O)C(C)(C)[C@@H]1CC2 | 69.3%
CCOC(=O)c1cc2c(cc1OC)[C@@]1(C)CC[C@H](O)C(C)(C)[C@@H]1CC2 | 54.9%
CCC(=O)c1cc2c(cc1OC)[C@@]1(C)CC[C@H](O)C(C)(C)[C@@H]1CC2 | 38.3%
COc1cc2c(cc1CO)CC[C@H]1C(C)(C)[C@@H](O)CC[C@]21C | 40.3%

system: not listed separately; assay: Neuroprotective activity against glutamate-induced neuronal cell death in Sprague-Dawley rat CGN cells at 50 uM preincubated for 24 hrs followed by glutamate challenge measured after 24 hrs relative to control; type: functional; settings: not given

Structure (SMILES) | Activity
CC1=NN(c2ccccc2)C(=O)C1 [EDARAVONE] | 77.7%

system: neuronal; assay: Neuroprotective activity against glutamate-induced neuronal cell death in Sprague-Dawley rat CGN cells assessed as increase in cell viability preincubated for 24 hrs followed by glutamate challenge measured after 24 hrs by MTT assay; type: functional, cell-based; settings: not given

Structure (SMILES) | Activity
C#CCNC(=O)c1cc2c(cc1OC)[C@@]1(C)CC[C@H](O)C(C)(C)[C@@H]1CC2 | Dose-dependent effect

system: not listed separately; assay: Neuroprotective activity against oxygen-glucose deprivation-induced neuronal cell death in Sprague-Dawley rat CGN cells assessed as cell viability at 1 uM preincubated for 24 hrs followed by induction of oxygen-glucose deprivation measured after 24 hrs by MTT assay (reference value: 48.7%); type: functional; settings: read-out: Activity

Structure (SMILES) | viability at 1 µM
C#CCNC(=O)c1cc2c(cc1OC)[C@@]1(C)CC[C@H](O)C(C)(C)[C@@H]1CC2 | 59.7%

system: not listed separately; assay: Neuroprotective activity against oxygen-glucose deprivation-induced neuronal cell death in Sprague-Dawley rat CGN cells assessed as cell viability at 50 uM preincubated for 24 hrs followed by induction of oxygen-glucose deprivation measured after 24 hrs by MTT assay (reference value: 48.7%); type: functional; settings: read-out: Activity

Structure (SMILES) | viability at 50 µM
CC1=NN(c2ccccc2)C(=O)C1 [EDARAVONE] | 85.8%

system: not listed separately; assay: Neuroprotective activity against oxygen-glucose deprivation-induced neuronal cell death in Sprague-Dawley rat CGN cells at 10 uM preincubated for 24 hrs followed by induction of oxygen-glucose deprivation measured after 24 hrs relative to control; type: functional; settings: not given

Structure (SMILES) | Activity
C#CCNC(=O)c1cc2c(cc1OC)[C@@]1(C)CC[C@H](O)C(C)(C)[C@@H]1CC2 | 37.2%

system: not listed separately; assay: Neuroprotective activity against oxygen-glucose deprivation-induced neuronal cell death in Sprague-Dawley rat CGN cells at 50 uM preincubated for 24 hrs followed by induction of oxygen-glucose deprivation measured after 24 hrs relative to control; type: functional; settings: not given

Structure (SMILES) | Activity
CC1=NN(c2ccccc2)C(=O)C1 [EDARAVONE] | 72.3%

system: not listed separately; assay: Neuroprotective activity against nutrient deprivation-induced neuronal cell death in Sprague-Dawley rat CGN cells assessed as cell viability at […] preincubated for 24 hrs followed by induction of nutrient deprivation measured after 24 hrs by MTT assay (reference value: 44.1%); type: functional; settings: read-out: Activity
How it was run: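 Cerebellar granule neurons pretreated 24 h with 1 or […] compound (0.1% DMSO), then kept without B27 supplement for 24 h. Viability by MTT (0.5 mg/ml, 4 h, OD 570 nm) against non-deprived control (100%); neuroprotection % from basal value. n = 3, mean ± SD.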

Structure (SMILES) | viability
CC(=O)N[C@@H](CS)C(=O)O [ACETYLCYSTEINE] | 53.7%

system: not listed separately; assay: Neuroprotective activity against nutrient deprivation-induced neuronal cell death in Sprague-Dawley rat CGN cells at 10 uM preincubated for 24 hrs followed by induction of nutrient deprivation measured after 24 hrs relative to control; type: functional; settings: not given
How it was run: (§1)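 Primary rat cerebellar granule neurons (8-day-old Sprague-Dawley pups, DIV 6-8) pretreated 24 h with compound (0.1% DMSO final), then deprived of B27 serum substitute for 24 h. MTT viability (0.5 mg/ml, 4 h) read at 570 nm against control = 100%; neuroprotection percentage derived from the basal deprived value; mean ± SD, n = 3.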

Structure (SMILES) | Activity
C#CCNC(=O)c1cc2c(cc1OC)[C@@]1(C)CC[C@H](O)C(C)(C)[C@@H]1CC2 | 17%

system: not listed separately; assay: Neuroprotective activity against nutrient deprivation-induced neuronal cell death in Sprague-Dawley rat CGN cells at […] preincubated for 24 hrs followed by induction of nutrient deprivation measured after 24 hrs relative to control; type: functional; settings: not given; how it was run: as §1

Structure (SMILES) | Activity
CC(=O)N[C@@H](CS)C(=O)O [ACETYLCYSTEINE] | 17.2%

system: not listed separately; assay: Cytotoxicity against Sprague-Dawley rat CGN cells at <10 uM after 72 hrs by MTT assay; type: cell-based; settings: not given
How it was run: (§2)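 Primary cerebellar granule neurons from 8-day SD rat pups; cytosine arabinoside […] added at 24 h, used at DIV 6–8. Cells exposed to a concentration series for 72 h, 0.1% DMSO final. Viability by MTT (0.5 mg/ml, 4 h, 37 °C); formazan dissolved in DMSO, OD 570 nm. n = 3, mean ± SD.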

Structure (SMILES) | Activity
C#CCNC(=O)c1cc2c(cc1OC)[C@@]1(C)CC[C@H](O)C(C)(C)[C@@H]1CC2 | Non-toxic

system: not listed separately; assay: Cytotoxicity against Sprague-Dawley rat CGN cells at 50 to 100 uM after 72 hrs by MTT assay; type: cell-based; settings: not given; how it was run: as §2

Structure (SMILES) | Activity
C#CCNC(=O)c1cc2c(cc1OC)[C@@]1(C)CC[C@H](O)C(C)(C)[C@@H]1CC2 | Toxic

system: Rattus norvegicus; assay: Anti-ischemic activity in Sprague-Dawley rat transient middle cerebral artery occlusion model assessed as reduction in infarct volume at 3 mg/kg, iv administered for 2 to 6 hrs post middle cerebral artery occlusion measured at 24 hrs by TTC staining-based morphometric analysis; type: organism-based; settings: in vivo
How it was run: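 Male Sprague-Dawley rats (260-280 g), middle cerebral artery occluded 2 h by intraluminal nylon monofilament, then reperfused; body temperature held at 37 C. Drug given iv at 2, 4 and 6 h after ischemia onset (test agent in DMSO, edaravone in saline; vehicle controls). Neurological scoring at 24 h; 2 mm coronal slices stained with 2% TTC 20 min at 37 C, formalin-fixed; infarct volume by morphometry; n = 8-12.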

Structure (SMILES) | Activity
CC1=NN(c2ccccc2)C(=O)C1 [EDARAVONE] | Active

system: Rattus norvegicus; assay: Anti-ischemic activity in Sprague-Dawley rat transient middle cerebral artery occlusion model assessed as reduction in neurological deficit at 3 mg/kg, iv administered for 2 to 6 hrs post middle cerebral artery occlusion measured at 24 hrs; type: functional, organism-based; settings: not given
How it was run: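 Male SD rats (260–280 g); intraluminal nylon suture (~0.26 mm, round tip) occluded MCA for 2 h, then withdrawn for reperfusion, body temperature held at 37 °C. Given iv at 2, 4 and 6 h after ischemia onset; 10 mg/kg in DMSO or 3 mg/kg in saline; DMSO or saline vehicle controls. Neurological score at 24 h after MCAO; n = 8–12, mean ± SD.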

Structure (SMILES) | Activity
CC1=NN(c2ccccc2)C(=O)C1 [EDARAVONE] | Active

system: Rattus norvegicus; assay: Antioxidant activity in Sprague-Dawley rat transient middle cerebral artery occlusion model assessed as […] in GSH level in ipsilateral cortex at 3 mg/kg, iv measured at 24 hrs post middle cerebral artery occlusion; type: functional, organism-based; settings: not given
How it was run: (§3)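 Rat tMCAO: 2 h suture occlusion, then reperfusion. Dosing iv at 2, 4 and 6 h after onset, 10 mg/kg (DMSO) or 3 mg/kg (saline). At 24 h the ipsilateral cortex was lysed in RIPA buffer and protein quantified by BCA. GSH concentration and SOD activity were then measured with commercial kits.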

Structure (SMILES) | Activity
CC1=NN(c2ccccc2)C(=O)C1 [EDARAVONE] | Active

system: Rattus norvegicus; assay: Antioxidant activity in Sprague-Dawley rat transient middle cerebral artery occlusion model assessed as […] in SOD level in ipsilateral cortex at 3 mg/kg, iv measured at 24 hrs post middle cerebral artery occlusion; type: functional, organism-based; settings: not given; how it was run: as §3

Structure (SMILES) | Activity
CC1=NN(c2ccccc2)C(=O)C1 [EDARAVONE] | Active
